Hits are enriched below; roughly 3.2% of the tested compounds scored in any of these assays.
DAX1 inh-1: DAX1 (NR0B1) inhibitors, primary screen, cell-based, HEK293, Gal4-DAX1, luciferase luminescence | inhibition, % at 6.75 µM | AID 504766, 2011 | Nuclear receptor subfamily 0 group B member 1 (Homo sapiens), P51843 | 340,000 compounds, 0.99% hits | HEK293 Gal4-DAX1 luciferase reporter;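 active means inhibition above the mean over all tested compounds plus 3 SD, cut at about 4.2% in these data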;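 further: 0% = DAX1-transfected cells with DMSO and 100% = empty-vector control cells with DMSO; inhibition shows as a rise in luminescence from relieved DAX1 repression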
SMARCA2 activ: SMARCA2 (BRM) function activators, primary screen, cell-based, luminescence, high throughput; MG213 cells, MMTV-luciferase reporter, dexamethasone, overnight; activation, % at 9.1 µM; 370,000 compounds, 1% hits; in the data active means activation above about 7.8%;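 further: 0% = vehicle wells and 100% = reference activator wells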
NR2E3 ag-1: NR2E3 agonists in two-hybrid cells, primary screen, cell-based, luminescence, CHO-S, Gal4-NCOR/VP16-NR2E3; Photoreceptor-specific nuclear receptor (Homo sapiens), Q9Y5X4; 360,000 compounds, 0.35% hits; luciferase; inhibition of corepressor binding, % at 3.98 µM; AID 602229, 2012;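 active means inhibition above the mean of all tested compounds plus 3 SD, cut at about 70% in these data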;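 further: 0% = DMSO with NR2E3 transfected cells and 100% = cells lacking NR2E3 construct; higher means lower luciferase signal from less NR2E3 corepressor binding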
DAX1 inh-2: DAX1 (NR0B1) inhibitors on StAR promoter, primary screen, cell-based, luminescence, SF-1 (NR5A1), full-length DAX-1; inhibition, % at 6.8 µM; AID 652010, 2013; 370,000 compounds, 1.1% hits; HEK293T StAR-luciferase reporter, SF-1/DAX-1 repression relief;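 active means inhibition above the mean over all tested compounds plus 3 SD, cut at about 3.6% in these data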;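 further: 0% = DAX-1 cells with DMSO and 100% = cells lacking DAX-1 with DMSO; higher inhibition means more luminescence from relief of DAX-1 repression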
NR2E3 ag-2: inhibitors of NR2E3-RetCOR corepressor binding, primary screen, NR2E3 agonist project, biochemical, TR-FRET, GST-NR2E3, biotin-RetCOR. 1536-well. inhibition of corepressor binding, % at 4.78 µM. 320,000 compounds, 0.12% hits. AID 2300, 2010;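 active means percent inhibition above the cutoff of mean plus 3 SD of all tested compounds, set per screening campaign, cut at about 20% in these data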;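 further: 0% = DMSO wells and 100% = biotin wells as full block of FRET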
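Material: NR2E3–RetCOR corepressor complex | Quantity: 1.35 nM GST-tagged NR2E3 final | Schedule: 5 h at 4 °C | Replication: Singlicate compound wells | Reagent: RetCOR corepressor, biotinylated, 7 nM | Controls: Biotin wells as high control, 0.6% DMSO wells as low control | Signal: TR-FRET, Eu(K)-anti-GST donor, streptavidin-D2 acceptor, ex 340, em 617/671 nm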
GASC-1 inh: inhibitors of GASC-1 histone demethylase, primary screen, biochemical, fluorescence, DELFIA europium; Lysine-specific demethylase 4C (Homo sapiens), Q9H3R0; GST-JMJD2C(1-420) H3K9me3 demethylation; inhibition, % at 2.35 µM; 330,000 compounds, 0.069% hits; AID 2099, 2009;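 active means more than half of a compound's replicate wells show inhibition beyond 50%, single wells judged on their own value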;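 further: signal counts dimethyl H3K9 product captured on neutravidin plate; 0% = median of DMSO wells and 100% = 0.3 times that DMSO median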
Target sequence (Q9H3R0 1-420 limits assumed): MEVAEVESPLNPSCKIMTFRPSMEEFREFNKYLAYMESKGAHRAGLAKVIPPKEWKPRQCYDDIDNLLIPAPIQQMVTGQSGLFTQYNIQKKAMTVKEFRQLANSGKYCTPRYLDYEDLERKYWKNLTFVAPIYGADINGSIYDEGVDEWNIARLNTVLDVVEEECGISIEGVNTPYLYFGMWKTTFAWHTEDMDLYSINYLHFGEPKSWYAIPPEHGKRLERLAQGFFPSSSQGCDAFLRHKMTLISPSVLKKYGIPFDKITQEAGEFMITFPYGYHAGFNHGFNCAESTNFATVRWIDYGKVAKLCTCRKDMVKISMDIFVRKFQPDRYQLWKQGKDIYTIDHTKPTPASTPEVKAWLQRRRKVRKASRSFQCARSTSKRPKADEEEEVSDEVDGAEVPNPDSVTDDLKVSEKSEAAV
Numbers without * were called inactive; x = no result shown.

SMILES	DAX1 inh-1	SMARCA2 activ	NR2E3 ag-1	DAX1 inh-2	NR2E3 ag-2	GASC-1 inh
CC(C)C(NS(=O)(=O)c1ccccc1F)C(=O)OCC(=O)NCc1ccco1 (stereo not drawn)	-0.2	-1.1	-26.1	-0.6	x	x
COC(=O)[C@]12C[C@H](CC(=O)NCc3cccc(C(F)(F)F)c3)C(=O)N(Cc3ccc(Cl)cc3Cl)C1=C[C@H](C(C)(C)C)O[C@@H]2C	x	-1.8	x	-0.8	x	x
NC(N)=NCCCC(NC(=O)c1ccccc1)C(=O)Nc1ccc([N+](=O)[O-])cc1 (stereo not drawn)	0.3	-6.3	16.8	0.2	0.8	5.2
O=C(Cc1c(F)cccc1Cl)Nc1cc(S(=O)(=O)N2CCCCC2)ccc1N1CCOCC1	5.8*	-5.1	39.6	0.1	-3.3	-2.0
CC1=CC(=O)C(C(C)=Nc2cccc(Cl)c2)C(=O)O1 (stereo not drawn)	2.9	-0.9	-3.9	-1.2	x	x
Cc1n[nH]c(C)c1S(=O)(=O)NC(C)Cc1ccccn1 (stereo not drawn)	x	-5.8	x	0.0	x	x
C#CCNC(=O)C[C@H]1C[C@@]2(C(=O)OC)C(=C[C@H](C(C)C)O[C@@H]2C2CC2)N(Cc2cccc3ccccc23)C1=O	x	-1.8	x	-0.9	x	x
CN1C(=O)C(O)(CC(=O)c2ccccc2O)c2cc(Br)ccc21 (stereo not drawn)	4.4*	1.2	-1.1	-0.9	0.2	-11.6
O=C(Nc1ccc(Cl)cn1)Nc1ccccc1F	6.9*	4.3	-41.0	0.4	2.9	-6.9
O=C(CC(O)CCc1ccccc1)c1ccc(O)cc1 (stereo not drawn)	8.4*	6.1	-57.1	1.6	x	x
Cn1ccnc1CN1CCC[C@]2(CC[C@H](CCC#N)O2)C1	x	-4.4	x	0.7	x	x
O=C(Nc1ccn(CCCNCC(c2ccccc2)c2ccccc2)c(=O)n1)OCc1ccccc1	4.4*	0.8	0.7	-0.3	x	x
CC(=O)Nc1c(-c2ccc3ccccc3c2)nc2ccccn12	4.2*	6.5	-97.8	1.8	-1.9	7.7
CCOC(=O)[C@]12CCCCC/C=C\1N(Cc1ccc(OC)cc1)C(=O)[C@H]2CC(=O)NCc1ccccc1	x	-0.8	x	0.6	x	x
CN1CCN(c2ccc(S(=O)(=O)N3CCCCC3)cc2NC(=O)Cc2c(F)cccc2Cl)CC1	0.5	-1.8	1.8	-1.3	-4.2	2.1
Fc1ccc(N2C(=S)SC(=Nc3ccccc3)C2=Nc2ccccc2)cc1	2.1	0.9	-64.6	0.9	x	x
CCOC(=O)COc1c(OC)cc(Cl)cc1C1Nc2ccccc2C(=O)N1c1cccc(C)c1 (stereo not drawn)	0.1	-0.2	-61.4	0.2	0.1	-3.3
Oc1c(C=Nc2cccnc2)sc2ccccc12	0.7	7.9*	-0.1	0.4	-12.0	11.6
COc1ccccc1CNC(=O)C[C@H]1CC[C@H]2[C@H](COc3ccc(NS(=O)(=O)c4ccc(C)cc4)cc3C(=O)N2C)O1	x	-2.3	x	-0.2	x	x
Cc1ccc2cc(N)ccc2n1	-0.1	0.7	-6.2	0.6	x	x
COc1ccc(CC(=O)OCC(=O)Nc2ccc(C(=O)Nc3ccc(OC)cc3)cc2)cc1	4.2*	-1.4	-15.8	0.2	0.0	-0.5
CC(=O)N1C[C@@H](c2c[nH]c3ccccc23)C=C[C@H]1C(=O)NS(=O)(=O)c1ccc(C)cc1	x	-2.4	x	-0.4	x	x
CC(=O)c1ccc(OCc2cc(C(=O)N(C)Cc3ccccn3)no2)cc1	0.1	1.6	-79.4	4.0*	x	-1.4
OCCCc1cn(Cc2ccccc2)c2ccccc12	0.2	-1.7	-19.6	0.2	-1.1	-6.3
O=C(CSc1ccccc1)Nc1ccc(N2CCOCC2)c(F)c1	1.8	4.4	-29.9	4.4*	-4.2	0.3
COc1ccc(C2N(c3ccc(C)cc3)CCN2c2ccc(C)cc2)cc1O	4.9*	-1.5	-18.1	0.5	-4.7	12.6
CCn1c(COc2cccc3cccnc23)nnc1SCC(=O)O	5.4*	3.9	-17.7	0.5	-0.9	-10.0
O=C(Nc1ccc(Cl)c(Cl)c1)c1ccc(Cn2cc(Cl)cn2)cc1	1.5	2.1	-108.7	0.3	x	-8.6
Cn1cccc1C(=O)NC1CCCCCC1	0.2	3.7	-61.1	4.4*	2.1	x

Screening results from PubChem BioAssay.
